Source: article PMC7108934 (ChemPlusChem, 2019)
Read-outs that look alike come from different tables or passages of the source.

Tests used:
[1] = system: A549 cells (human lung carcinoma); test: MTT cytotoxicity assay, A549; type: cell-based; conditions: read-out: (IC50 ± SD) A549
[2] = system: SKOV3 cells (human ovarian carcinoma); test: MTT cytotoxicity assay, SKOV3; type: cell-based; conditions: read-out: (IC50 ± SD) SKOV3, at least 72 h incubation, mean ± SD
Method in brief: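 Cells were grown in RPMI 1640 with 10% FBS and 1% penicillin-streptomycin at 37 °C, humidified CO2. They were seeded at 0.8 × 10^4 cells/well and allowed 24 h recovery. Test compound was added at 1–100 μM in triplicate for at least 72 h. Medium was replaced with 0.5 mg/mL MTT for 3 h at room temperature, and formazan was dissolved in DMSO. Absorbance was read at 490 nm. IC50 came from curve fitting, reported as mean ± SD.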

SKOV3 cells = test: Intracellular ROS determination; type: cell-based, human; conditions: SKOV3, 1000 μM, positive control
Method in brief: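 SKOV3 single-cell suspension (300 × 10^3) was exposed to test compound at 10, 20 or 40 μM for 2 h at 37 °C; untreated cells served as negative control. Cells were washed and loaded with DCFH-DA in phenol red-free RPMI for 1 h at 37 °C. The positive control got H2O2 (1000 μM) for a further 20 min. At least 15000 events were acquired by flow cytometry. ROS is reported as MFI divided by the untreated MFI0.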

MCF-7 cells = test: Comet assay; type: cell-based, human; conditions: MCF-7, 1 μM, positive control, versus untreated cells
Method in brief: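 Alkaline comet assay on MCF-7 cells (5 × 10^5). Cells got test compound at 10 or 50 μM, doxorubicin at 1 μM as positive control, or no treatment, for 20 min at 37 °C in 5% CO2. Cells were embedded in LMPA over NMPA-coated slides, lysed cold overnight and held 40 min in alkaline buffer. Slides were electrophoresed at 24 V/300 mA, neutralised at pH 7.4, ethanol-dehydrated, PI-stained (50 μg/ml) and imaged by fluorescence microscopy at 20×.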

[3] = MTT, at least 72 h incubation, mean ± SD

Row | Structure (SMILES) | IC50 ([1]; Homo sapiens, A549, 72 h) [µM] | further results
1 | N.N.[Cl][Pt][Cl] [Cisplatin, reference compound] |  | IC50 [1, 3]: 9.71 ± 1.7 µM; IC50 [2]: 14.5 ± 1.54 µM
2 | OO [Complex H2O2, H2O2] |  | ROS induction (SKOV3 cells): could induce ROS production within 20 minutes
3 | C=CCP(c1ccccc1)c1ccccc1 [PPh2allyl, allyldiphenylphosphine] |  | IC50 [1, 3]: > 100 µM
4 | Sc1nc2ccccc2[nH]1 [Sbi, benzimidazole-2-thiol] | > 100 | 
5 | Sc1nc2ccccc2s1 [Sbt, benzothiazole-2-thiol] | > 100 | 
6 | Sc1ccccn1 [Spy, pyridine-2-thiol] | > 100 | 
7 | FC(F)(F)c1ccc(S)nc1 [Spy-5-CF3, 5-(trifluoromethyl)-pyridine-2-thiol] | > 100 | 
8 | Sc1ncccn1 [SpyN, pyrimidine-2-thiol] | > 100 | 
9 | COc1cccc2c1C(=O)c1c(O)c3c(c(O)c1C2=O)C[C@@](O)(C(=O)CO)C[C@@H]3O[C@H]1C[C@H](N)[C@H](O)[C@H](C)O1 [doxorubicin] |  | percentage of degraded DNA in the tail (MCF-7 cells): remarkably increase
